Experiments:
B16-F10 [1] = assay: Cytotoxicity in mouse B16F10 cells at <15 ug/ml measured after 48 hrs by MTT assay; assay type: cell-based; conditions: b16-f10, 48 h
Homo sapiens [2] = organism: Homo sapiens; assay: Inhibition of SOCE signalling in human Jurkat-T cells assessed as reduction in alpha-CD3 induced cytoplasmic calcium concentration at 30 uM measured at every 2 sec interval by Fura-2 dye based fluorimetric analysis; assay type: cell-based; design: scale not given: the % may be the effect or the level left
[3] = biological target: Calcium release-activated calcium channel protein 1 (Homo sapiens) (UniProt Q96D31); assay: Antagonist activity at human ORAI1 expressed in HEK293T cells assessed as inhibition of […]-induced inwardly rectifying current at 90 uM and -120 mV by whole cell patch-clamp method relative to control; assay type: cell-based
Calcium release-activated calcium channel protein 1 (Homo sapiens), sequence (Q96D31 whole entry, looked up): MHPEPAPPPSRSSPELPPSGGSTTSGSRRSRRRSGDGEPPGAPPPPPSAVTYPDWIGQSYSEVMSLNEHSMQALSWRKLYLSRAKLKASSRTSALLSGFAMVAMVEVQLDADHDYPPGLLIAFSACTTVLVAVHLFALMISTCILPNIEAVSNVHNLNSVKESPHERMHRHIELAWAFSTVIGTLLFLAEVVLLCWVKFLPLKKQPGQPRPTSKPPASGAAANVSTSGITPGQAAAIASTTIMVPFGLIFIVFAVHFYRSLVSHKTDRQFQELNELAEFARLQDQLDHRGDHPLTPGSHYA

Homo sapiens [4] = organism: Homo sapiens; assay: Inhibition of SOCE signalling in human Jurkat-T cells assessed as reduction in alpha-CD3 induced cytoplasmic calcium concentration at 50 uM measured at every 2 sec interval by Fura-2 dye based fluorimetric analysis; assay type: cell-based; design: scale not given: the % may be the effect or the level left
B16-F10 [5] = assay: Inhibition of UV-induced melanogenesis in mouse B16F10 cells assessed as reduction in melanin level pretreated at 7.5 ug/ml prior to UVB exposure measured after 48 hrs by spectrophotometric method; assay type: functional; design: scale not given: the % may be the effect or the level left
Procedure, shortened: (§1)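 B16F10 murine melanoma cells were pretreated with test agent (7.5 or 15 μg/mL; reference ORAI1 inhibitor 3 μg/mL) before UVB exposure. Melanin content was measured 48 h later.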

[6] = biological target: Transient receptor potential cation channel subfamily V member 1 (Homo sapiens) (UniProt Q8NER1); assay: Antagonist activity at human TRPV1 expressed in HEK293T cells assessed as capsaicin-induced inward transient currents at 90 uM and -60 mV by whole cell patch-clamp method relative to control; assay type: cell-based; design: scale not given: the % may be the effect or the level left
Transient receptor potential cation channel subfamily V member 1 (Homo sapiens), sequence (Q8NER1 whole entry): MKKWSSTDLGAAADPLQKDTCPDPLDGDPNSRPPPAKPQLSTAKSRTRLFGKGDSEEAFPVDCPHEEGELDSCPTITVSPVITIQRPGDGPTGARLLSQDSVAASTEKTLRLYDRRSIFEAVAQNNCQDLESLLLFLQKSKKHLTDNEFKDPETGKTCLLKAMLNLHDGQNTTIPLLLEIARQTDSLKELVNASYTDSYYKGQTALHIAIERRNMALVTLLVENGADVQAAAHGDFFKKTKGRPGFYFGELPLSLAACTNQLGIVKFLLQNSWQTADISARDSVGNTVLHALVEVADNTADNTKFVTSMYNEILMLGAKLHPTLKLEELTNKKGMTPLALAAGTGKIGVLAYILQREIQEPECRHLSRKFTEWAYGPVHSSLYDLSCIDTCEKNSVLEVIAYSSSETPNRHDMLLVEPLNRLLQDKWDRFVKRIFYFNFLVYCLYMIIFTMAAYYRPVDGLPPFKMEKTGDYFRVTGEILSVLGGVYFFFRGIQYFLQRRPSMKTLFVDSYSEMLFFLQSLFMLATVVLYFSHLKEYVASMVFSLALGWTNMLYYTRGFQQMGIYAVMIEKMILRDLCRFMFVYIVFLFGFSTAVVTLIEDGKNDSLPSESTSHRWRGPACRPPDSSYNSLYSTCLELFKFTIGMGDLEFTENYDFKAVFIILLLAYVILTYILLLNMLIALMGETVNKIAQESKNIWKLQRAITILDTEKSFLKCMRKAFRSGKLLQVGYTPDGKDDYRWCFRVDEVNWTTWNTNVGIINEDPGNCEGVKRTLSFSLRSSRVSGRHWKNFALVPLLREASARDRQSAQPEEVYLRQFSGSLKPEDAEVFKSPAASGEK
Procedure, shortened: (§2)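 Whole-cell patch clamp, with TRPV1 current evoked by 1 μM capsaicin. Current was compared before and after 90 μM test agent using mean I−V curves, read at −60 mV. Remaining current was normalized to the steady-state peak current before treatment (100%), reported as mean ± SEM, n = 3–6.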

B16-F10 [7] = assay: Inhibition of UV-induced melanogenesis in mouse B16F10 cells assessed as reduction in melanin level pretreated at 15 ug/ml prior to UVB exposure measured after 48 hrs by spectrophotometric method; assay type: functional; design: scale not given: the % may be the effect or the level left; procedure, shortened: as §1
Homo sapiens [8] = organism: Homo sapiens; assay: Inhibition of SOCE signalling in human Jurkat-T cells assessed as reduction in alpha-CD3 induced cytoplasmic calcium concentration at 10 uM measured at every 2 sec interval by Fura-2 dye based fluorimetric analysis; assay type: cell-based; design: scale not given: the % may be the effect or the level left
[9] = biological target: Calcium release-activated calcium channel protein 1 (Homo sapiens) (UniProt Q96D31); assay: Antagonist activity at human ORAI1 expressed in HEK293T cells assessed as […]-induced inwardly rectifying current at 90 uM and -120 mV by whole cell patch-clamp method relative to control; assay type: cell-based; design: scale not given: the % may be the effect or the level left
Homo sapiens [10] = organism: Homo sapiens; assay: Inhibition of SOCE signalling in human Jurkat-T cells assessed as reduction in alpha-CD3 induced cytoplasmic calcium concentration measured at every 2 sec interval by Fura-2 dye based fluorimetric analysis; assay type: cell-based
[11] = biological target: Calcium release-activated calcium channel protein 1 (Homo sapiens) (UniProt Q96D31); assay: Antagonist activity at human ORAI1 expressed in HEK293T cells assessed as inhibition of […]-induced inwardly rectifying current at 10 uM and -120 mV by whole cell patch-clamp method; assay type: cell-based
[12] = biological target: Calcium release-activated calcium channel protein 1 (Homo sapiens) (UniProt Q96D31); assay: Antagonist activity at human ORAI1 expressed in HEK293T cells assessed as inhibition of […]-induced inwardly rectifying current at -120 mV by whole cell patch-clamp method; assay type: cell-based
[13] = biological target: Calcium release-activated calcium channel protein 1 (Homo sapiens) (UniProt Q96D31); assay: Antagonist activity at human ORAI1 expressed in HEK293T cells assessed as inhibition of […] induced inwardly rectifying current at 30 uM and -120 mV by whole cell patch-clamp method; assay type: cell-based
[14] = biological target: Transient receptor potential cation channel subfamily V member 1 (Homo sapiens) (UniProt Q8NER1); assay: Antagonist activity at human TRPV1 expressed in HEK293T cells assessed as inhibition of capsaicin-induced inward transient currents at 90 uM and -60 mV by whole cell patch-clamp method relative to control; assay type: cell-based; procedure, shortened: as §2
B16-F10 [15] = assay: Inhibition of UV-induced melanogenesis in mouse B16F10 cells assessed as reduction in melanin level pretreated with compound prior to UVB exposure measured after 48 hrs by spectrophotometric method; assay type: functional, cell-based; procedure, shortened: as §1
B16-F10 [16] = assay: Cytotoxicity in mouse B16F10 cells at <3 ug/ml measured after 48 hrs by MTT assay; assay type: cell-based; conditions: b16-f10, 48 h

C=C(C)[C@@H]1CCC2=CCC[C@@H](C)[C@]2(C)C1 was tested, and the Activity (B16-F10 [1]) was “Non-Toxic”, the Activity (Homo sapiens [2]) was 75% and the inhibition [3] was 94 to 95%. For the same molecule, the Activity (Homo sapiens [4]) was 85%, the Activity (B16-F10 [5]) was 94.82% and the Activity [6] was 31%. It also gave an Activity (B16-F10 [7]) of 82.66%, an Activity (Homo sapiens [8]) of 53% and an Activity [9] of 5%. For the same molecule, the Activity (Homo sapiens [10]) was “Dose-dependent effect”, the inhibition [11] was 13% and the inhibition [12] was “Dose-dependent effect”. For the same molecule, the inhibition [13] was 45%, the inhibition [14] was 69% and the Activity (B16-F10 [15]) was “Dose-dependent effect”.
Molecule C=C(C)[C@@H]1CC[C@@]2(C)CCC(=O)C(C)=C2C1 has an Activity [6] of 94% and an Activity [9] of 50%.
C=C1CC[C@H]2O[C@]2(C)CC[C@@H]2[C@@H]1CC2(C)C gave an Activity [6] of 45% and an Activity [9] of 44%.
With Cc1nnsc1C(=O)Nc1ccc(-n2nc(C(F)(F)F)cc2C(F)(F)F)cc1 the Activity (B16-F10 [16]) was “Non-Toxic”.
C=C1C2CCC(C2)C1(C)C (centres undefined) was tested, and the Activity [6] was 115% and the Activity [9] was 79%.
Work on C=C(C)[C@@H]1CCC2=CC(=O)C[C@@H](C)[C@]2(C)C1 yielded an Activity [6] of 176% and an Activity [9] of 53%.

Source: ChEMBL document CHEMBL4477174, “Valencene from the Rhizomes of Cyperus rotundus Inhibits Skin Photoaging-Related Ion Channels and UV-Induced Melanogenesis in B16F10 Melanoma Cells” (J Nat Prod, 2016)
